In ChEMBL document CHEMBL2390931, “Synthesis and antifungal activity of some s-mercaptotriazolobenzothiazolyl amino acid derivatives” (2013):
In brackets after ≈: the same amount, converted by molar mass. Activity calls are given as the source filed them. The calls are words filed in the database; no cut-off is given here.

Columns and labels:
Assay type in all cases: functional
Aspergillus flavus [1] = assay: Antifungal activity against Aspergillus flavus at 300 ppm; details: for zone of inhibition at 300 ppm: read-out: DIZ
Outline: (§1)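 Agar well diffusion against clinical isolates (A. flavus mold; C. albicans yeast); standardized spore suspension 10⁴ CFU/mL. Compounds dissolved in DMSO as a parent stock, diluted to test levels (100, 300, 500, 1000 ppm).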

Aspergillus flavus [2] = assay: Antifungal activity against Aspergillus flavus at 100 ppm
Outline: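 Clinical isolate of A. flavus (mold) tested by agar diffusion, well technique, using a standardized spore suspension of 10⁴ CFU/mL. Compounds were dissolved in dimethylsulphoxide and diluted from a parent stock.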

Candida albicans [3] = assay: Antifungal activity against Candida albicans by agar diffusion technique
Outline: (§2)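 Clinical isolates (A. flavus mold; C. albicans yeast), spore suspension standardized at 10⁴ CFU/mL. DMSO stocks diluted to a concentration series. Approximate MIC by agar diffusion (well technique), taken as the concentration giving minimal inhibition around the well.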

Aspergillus flavus [4] = assay: Antifungal activity against Aspergillus flavus by agar diffusion technique; outline: as §2
Aspergillus flavus [5] = assay: Antifungal activity against Aspergillus flavus at 1000 ppm; details: for zone of inhibition at 1000 ppm: read-out: DIZ; outline: as §1
Candida albicans [6] = assay: Antifungal activity against Candida albicans at 100 ppm; details: for zone of inhibition at 100 ppm: read-out: DIZ; outline: as §1
Candida albicans [7] = assay: Antifungal activity against Candida albicans at 1000 ppm; details: read-out: DIZ; outline: as §1
Candida albicans [8] = assay: Antifungal activity against Candida albicans at 500 ppm; details: for zone of inhibition at 500 ppm: read-out: DIZ; outline: as §1
Candida albicans [9] = assay: Antifungal activity against Candida albicans up to 24 hrs
Outline: (§3)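 MFC in tubes of standardized spore suspension (10⁴ CFU/mL) of clinical isolates, each dosed with compound at increasing concentrations starting from the MIC. Controls: solvent at its highest level, and fluconazole. CFU counted and viability checked at intervals over 0–24 h. MFC is the lowest concentration killing about 99% of viable CFU.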

Candida albicans [10] = assay: Antifungal activity against Candida albicans at 300 ppm; details: for zone of inhibition at 300 ppm: read-out: DIZ; outline: as §1
Aspergillus flavus [11] = assay: Antifungal activity against Aspergillus flavus up to 24 hrs; outline: as §3
Aspergillus flavus [12] = assay: Antifungal activity against Aspergillus flavus at 500 ppm; details: for zone of inhibition at 500 ppm: read-out: DIZ; outline: as §1

Row | SMILES | diameter of the inhibition zone (DIZ) (Aspergillus flavus [1]) | diameter of the inhibition zone (DIZ) (Aspergillus flavus [2]) | MIC (Candida albicans [3]) | MIC (Aspergillus flavus [4]) | diameter of the inhibition zone (DIZ) (Aspergillus flavus [5]) | diameter of the inhibition zone (DIZ) (Candida albicans [6]) | zone of inhibition at 1000 ppm (Candida albicans [7]) | zone of inhibition at 500 ppm (Candida albicans [8]) | MFC (Candida albicans [9]) | diameter of the inhibition zone (DIZ) (Candida albicans [10]) | MFC (Aspergillus flavus [11]) | diameter of the inhibition zone (DIZ) (Aspergillus flavus [12]) | zone of inhibition at 1000 ppm (Aspergillus flavus [5]) | zone of inhibition at 300 ppm (Candida albicans [10]) | zone of inhibition at 500 ppm (Aspergillus flavus [12]) | zone of inhibition at 300 ppm (Aspergillus flavus [1]) | zone of inhibition at 100 ppm (Candida albicans [6]) | diameter of the inhibition zone (DIZ) (Candida albicans [8]) | zone of inhibition at 100 ppm (Aspergillus flavus [2]; read-out: DIZ) | MFC (Aspergillus flavus [4])
1 | COC(=O)[C@H](CC(C)C)NC(=O)CSc1nnc2sc3ccccc3n12 | inactive | inactive | 500 µg/mL (≈ 1270 µM) | inactive | inactive | inactive | 10 mm | < 10 mm | inactive | inactive | inactive | inactive | – | – | – | – | – | – | – | –
2 | COC(=O)CCn1nc2sc3ccccc3n2c1=S | inactive | inactive | 300 µg/mL (≈ 1020 µM) | 1000 µg/mL (≈ 3410 µM) | – | inactive | > 16 mm | < 10 mm | inactive | – | inactive | inactive | < 10 mm | < 10 mm | – | – | – | – | – | –
3 | O=C(O)CCn1nc2sc3ccccc3n2c1=S | inactive | inactive | 300 µg/mL (≈ 1070 µM) | 500 µg/mL (≈ 1790 µM) | – | inactive | > 16 mm | 10 mm | inactive | – | inactive | – | 10 mm | < 10 mm | < 10 mm | – | – | – | – | –
4 | O=C(O)CSc1nnc2sc3ccccc3n12 | inactive | inactive | 300 µg/mL (≈ 1130 µM) | 1000 µg/mL (≈ 3770 µM) | – | inactive | 10 mm | < 10 mm | inactive | – | 500 µg/mL (≈ 1880 µM) | inactive | < 10 mm | < 10 mm | – | – | – | – | – | –
5 | O=C(CCn1nc2sc3ccccc3n2c1=S)N(C(=O)NC1CCCCC1)C1CCCCC1 | – | inactive | 100 µg/mL (≈ 206 µM) | 300 µg/mL (≈ 618 µM) | – | – | > 16 mm | > 16 mm | 500 µg/mL (≈ 1030 µM) | – | inactive | – | > 16 mm | 10 mm | 10 mm | < 10 mm | < 10 mm | – | – | –
6 | COC(=O)CCNC(=O)CSc1nnc2sc3ccccc3n12 | inactive | inactive | 1000 µg/mL (≈ 2850 µM) | inactive | – | inactive | < 10 mm | – | inactive | inactive | inactive | inactive | < 10 mm | – | – | – | – | inactive | – | –
7 | Sc1nnc2sc3ccccc3n12 | – | inactive | 100 µg/mL (≈ 482 µM) | 300 µg/mL (≈ 1450 µM) | – | – | > 16 mm | > 16 mm | 500 µg/mL (≈ 2410 µM) | – | 500 µg/mL (≈ 2410 µM) | – | > 16 mm | 10 mm | 10 mm | < 10 mm | < 10 mm | – | – | –
8 | COC(=O)[C@H](CCSC)NC(=O)CSc1nnc2sc3ccccc3n12 | inactive | inactive | 1000 µg/mL (≈ 2440 µM) | inactive | inactive | inactive | < 10 mm | – | inactive | inactive | inactive | inactive | – | – | – | – | – | inactive | – | –
9 | O=C(O)CCSc1nnc2sc3ccccc3n12 | inactive | inactive | 300 µg/mL (≈ 1070 µM) | 500 µg/mL (≈ 1790 µM) | – | inactive | > 16 mm | 10 mm | inactive | – | inactive | – | 10 mm | < 10 mm | < 10 mm | – | – | – | – | –
10 | NNC(=O)CSc1nnc2sc3ccccc3n12 | inactive | inactive | 100 µg/mL (≈ 358 µM) | inactive | inactive | – | > 16 mm | 10 mm | 500 µg/mL (≈ 1790 µM) | – | inactive | inactive | – | < 10 mm | – | – | < 10 mm | – | – | –
11 | COC(=O)[C@H](Cc1ccc(O)cc1)NC(=O)CSc1nnc2sc3ccccc3n12 | inactive | inactive | 100 µg/mL (≈ 226 µM) | 1000 µg/mL (≈ 2260 µM) | – | – | > 16 mm | > 16 mm | inactive | – | inactive | inactive | < 10 mm | < 10 mm | – | – | < 10 mm | – | – | –
12 | OC(Cn1cncn1)(Cn1cncn1)c1ccc(F)cc1F [FLUCONAZOLE] | – | – | 100 µg/mL (≈ 327 µM) | – | – | – | > 16 mm | > 16 mm | 300 µg/mL (≈ 980 µM) | – | 300 µg/mL (≈ 980 µM) | – | > 16 mm | 10 mm | > 16 mm | 10 mm | < 10 mm | – | < 10 mm | 100 µg/mL (≈ 327 µM)
13 | COC(=O)C(NC(=O)CSc1nnc2sc3ccccc3n12)C(C)O (racemic) | inactive | inactive | 500 µg/mL (≈ 1310 µM) | 1000 µg/mL (≈ 2630 µM) | – | inactive | 10 mm | < 10 mm | inactive | inactive | inactive | inactive | 10 mm | – | – | – | – | – | – | –
14 | COC(=O)CNC(=O)CSc1nnc2sc3ccccc3n12 | inactive | inactive | 500 µg/mL (≈ 1490 µM) | 1000 µg/mL (≈ 2970 µM) | – | inactive | 10 mm | < 10 mm | inactive | inactive | inactive | inactive | < 10 mm | – | – | – | – | – | – | –
